Results: ChEMBL document CHEMBL1152585, “Identification of small molecule regulators of the nuclear receptor HNF4alpha based on naphthofuran scaffolds” (Bioorg Med Chem, 2009)
The source made the active and inactive calls. The rule behind the calls is not given here.

Tests used:
[1] = molecular target: T1, Hepatocyte nuclear factor 4-alpha (Homo sapiens) (UniProt P41235); experiment: Agonist activity at human full length HNF4alpha nuclear receptor expressed in human HepG2/C3A cells co-transfected with LexADBD assessed as increase in transcriptional activity at 9.3 uM by beta-galactosidase one hybrid assay relative to control; type: functional, cell-based
T1 sequence (whole entry): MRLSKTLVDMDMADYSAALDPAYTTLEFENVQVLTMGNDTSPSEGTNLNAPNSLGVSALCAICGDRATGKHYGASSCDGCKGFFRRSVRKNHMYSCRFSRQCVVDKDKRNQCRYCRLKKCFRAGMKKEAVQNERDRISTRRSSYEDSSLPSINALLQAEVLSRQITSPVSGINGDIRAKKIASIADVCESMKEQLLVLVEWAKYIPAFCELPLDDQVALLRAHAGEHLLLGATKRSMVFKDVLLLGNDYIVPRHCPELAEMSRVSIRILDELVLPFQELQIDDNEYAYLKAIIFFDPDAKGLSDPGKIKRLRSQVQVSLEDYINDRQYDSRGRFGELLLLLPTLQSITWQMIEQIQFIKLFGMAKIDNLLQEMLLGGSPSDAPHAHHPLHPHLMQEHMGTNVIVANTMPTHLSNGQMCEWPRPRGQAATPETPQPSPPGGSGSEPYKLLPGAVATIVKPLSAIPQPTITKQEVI

[2] = molecular target: T2, Hepatocyte nuclear factor 4-alpha (Homo sapiens, UniProt P41235); experiment: Agonist activity at human full length HNF4alpha nuclear receptor expressed in human HepG2/C3A cells co-transfected with LexADBD assessed as increase in transcriptional activity after 16 hrs by beta-galactosidase one hybrid assay; type: functional, cell-based
T2 sequence (P41235 whole entry): T1 sequence (whole entry)
Summary of the method: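 Yeast one-hybrid with LexA DNA-binding domain fusions of HNF4α (full length, AF-1-deleted, or LBD lacking F domain). Increasing compound concentrations applied to yeast for 16 h, then β-galactosidase assay. EC50 taken from the dose–response curves.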

HepG2/C3A [3] = experiment: Enhancement of beta-galactosidase activity in human HepG2/C3A cells transfected with estrogen receptor assessed as increase in transcriptional activity after 16 hrs; type: functional, cell-based
HepG2/C3A [4] = experiment: Enhancement of beta-galactosidase activity in human HepG2/C3A cells transfected with Gal4 assessed as increase in transcriptional activity after 16 hrs; type: functional, cell-based
HepG2/C3A [5] = experiment: Enhancement of beta-galactosidase activity in human HepG2/C3A cells transfected with LexACOUP-TFII assessed as increase in transcriptional activity after 16 hrs; type: functional, cell-based
[6] = Cytotoxicity against human HepG2/C3A cells after 48 hrs by MTT assay; type: functional, cell-based
[7] = molecular target: T1, Hepatocyte nuclear factor 4-alpha (Homo sapiens); experiment: Agonist activity at human full length HNF4alpha nuclear receptor expressed in human HepG2/C3A cells co-transfected with LexADBD assessed as increase in transcriptional activity at 12.5 uM by beta-galactosidase one hybrid assay relative to control; type: functional, cell-based
[8] = molecular target: T1, Hepatocyte nuclear factor 4-alpha (Homo sapiens); experiment: Activation of HNFalpha transcriptional activity in human […] cells transfected with ApoB-luc assessed as activation of luciferase reporter gene after 24 hrs; type: cell-based
Summary of the method: (§1)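 HepG2C3A cells seeded at 6 × 10⁴/well in DMEM, transfected 24 h later (JetPEI) with 800 ng total DNA: 250 ng ApoB-Luc or ApoCIII-Luc reporter, 250 ng β-galactosidase plasmid, HNF4α expression vector. Treated 24 h (DMSO 0.5% control). Luciferase read in lysate supernatant and normalised to β-gal (4-MUG fluorescence, ex 365/em 450 nm). Fold induction vs DMSO. At least three independent experiments, in triplicate.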

[9] = molecular target: T1, Hepatocyte nuclear factor 4-alpha (Homo sapiens); experiment: Agonist activity at human full length HNF4alpha nuclear receptor expressed in human HepG2/C3A cells co-transfected with LexADBD assessed as increase in transcriptional activity at 18.7 uM by beta-galactosidase one hybrid assay relative to control; type: functional, cell-based
[10] = molecular target: T1, Hepatocyte nuclear factor 4-alpha (Homo sapiens); experiment: Activation of HNFalpha transcriptional activity in human […] cells transfected with ApoCIII-luc assessed as activation of luciferase reporter gene after 24 hrs; type: cell-based; summary of the method: as §1
[11] = molecular target: T1, Hepatocyte nuclear factor 4-alpha (Homo sapiens); experiment: Agonist activity at human full length HNF4alpha nuclear receptor expressed in human HepG2/C3A cells co-transfected with LexADBD assessed as increase in transcriptional activity at 6.2 uM by beta-galactosidase one hybrid assay relative to control; type: functional, cell-based
[12] = molecular target: T1, Hepatocyte nuclear factor 4-alpha (Homo sapiens); experiment: Stabilization of thermal denaturation-induced conformational change in human HNF4alpha nuclear receptor ligand binding domain assessed as change in transition temperature by thermofluor assay
Summary of the method: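 Human HNF4α LBD (aa 133–368), 6xHis-tagged, expressed in E. coli, purified under denaturing conditions, renatured and TEV-cleaved (apo). Protein at 0.3 mg/mL in 20 mM Tris-Cl pH 8.0, 100 mM NaCl, with 3× molar excess test compound and SYPRO Orange (20× working). Heated 20–90 °C at 1 °C/min. ΔTm = Tm − T0 against a water control; means of 3–6 independent experiments ± SE.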

[13] = molecular target: T1, Hepatocyte nuclear factor 4-alpha (Homo sapiens); experiment: Agonist activity at human full length HNF4alpha nuclear receptor expressed in human HepG2/C3A cells co-transfected with LexADBD assessed as increase in transcriptional activity at 100 uM by beta-galactosidase one hybrid assay relative to control; type: functional, cell-based
[14] = molecular target: T1, Hepatocyte nuclear factor 4-alpha (Homo sapiens); experiment: Agonist activity at human HNF4alpha7 nuclear receptor LBDdetaF expressed in human HepG2/C3A cells co-transfected with LexADBD assessed as increase in transcriptional activity after 16 hrs by beta-galactosidase one hybrid assay; type: functional, cell-based
[15] = molecular target: T1, Hepatocyte nuclear factor 4-alpha (Homo sapiens); experiment: Agonist activity at AF1 deleted human HNF4alpha7 nuclear receptor expressed in human HepG2/C3A cells co-transfected with LexADBD assessed as increase in transcriptional activity after 16 hrs by beta-galactosidase one hybrid assay; type: functional, cell-based

Row | SMILES | fold change (FC) [1] | EC50 [2] | IC50 [6] | further results
1 | COc1cc2ccccc2c2cc([N+](=O)[O-])oc12 | 6.6 | 1470 nM | 4400 nM | Activity (HepG2/C3A [3]): inactive; Activity (HepG2/C3A [4]): inactive; Activity (HepG2/C3A [5]): inactive
2 | O=[N+]([O-])c1oc2ccc3ccccc3c2c1CCO |  | 1220 nM | 2040 nM | fold change (FC) [7]: 4.58
3 | Cc1c([N+](=O)[O-])oc2ccc3ccccc3c12 |  | 1280 nM | > 5000 nM | Activity [8]: Dose-dependent effect; fold change (FC) [9]: 5.51; Activity [10]: Dose-dependent effect
4 | O=[N+]([O-])c1cc2c(ccc3cc(O)ccc32)o1 |  | 1950 nM | 5000 nM | fold change (FC) [11]: 11.1; ΔTm [12]: 0.84 °C
5 | O=[N+]([O-])c1cc2c(ccc3ccccc32)o1 |  | 2090 nM | 2510 nM | fold change (FC) [7]: 4.46
6 | NC(=O)c1cc2c(ccc3ccccc32)o1 |  | > 100000 nM | > 5000 nM | fold change (FC) [13]: 2
7 | COc1ccc2c(ccc3oc([N+](=O)[O-])cc32)c1 | 8.05 | 2570 nM | 2240 nM | Activity [14]: inactive; Activity [15]: inactive
8 | COc1ccc2ccc3oc([N+](=O)[O-])cc3c2c1 | 7.97 | 2330 nM | 2280 nM | 
